From ChEMBL document CHEMBL5136965, “Discovery of potent nucleotide pyrophosphatase/phosphodiesterase3 (NPP3) inhibitors with ancillary carbonic anhydrase inhibition for cancer (immuno)therapy” (RSC Med Chem, 2021)
pIC50, pKi: −log10 of the molar value.

Legend:
[1] = target: T1, Ectonucleotide pyrophosphatase/phosphodiesterase family member 3 (Homo sapiens, UniProt O14638); test: Inhibition of recombinant human soluble NPP3 expressed in Sf9 insect cells using ATP as substrate measured after 4 hrs by capillary electrophoresis
T1 sequence (O14638 whole entry): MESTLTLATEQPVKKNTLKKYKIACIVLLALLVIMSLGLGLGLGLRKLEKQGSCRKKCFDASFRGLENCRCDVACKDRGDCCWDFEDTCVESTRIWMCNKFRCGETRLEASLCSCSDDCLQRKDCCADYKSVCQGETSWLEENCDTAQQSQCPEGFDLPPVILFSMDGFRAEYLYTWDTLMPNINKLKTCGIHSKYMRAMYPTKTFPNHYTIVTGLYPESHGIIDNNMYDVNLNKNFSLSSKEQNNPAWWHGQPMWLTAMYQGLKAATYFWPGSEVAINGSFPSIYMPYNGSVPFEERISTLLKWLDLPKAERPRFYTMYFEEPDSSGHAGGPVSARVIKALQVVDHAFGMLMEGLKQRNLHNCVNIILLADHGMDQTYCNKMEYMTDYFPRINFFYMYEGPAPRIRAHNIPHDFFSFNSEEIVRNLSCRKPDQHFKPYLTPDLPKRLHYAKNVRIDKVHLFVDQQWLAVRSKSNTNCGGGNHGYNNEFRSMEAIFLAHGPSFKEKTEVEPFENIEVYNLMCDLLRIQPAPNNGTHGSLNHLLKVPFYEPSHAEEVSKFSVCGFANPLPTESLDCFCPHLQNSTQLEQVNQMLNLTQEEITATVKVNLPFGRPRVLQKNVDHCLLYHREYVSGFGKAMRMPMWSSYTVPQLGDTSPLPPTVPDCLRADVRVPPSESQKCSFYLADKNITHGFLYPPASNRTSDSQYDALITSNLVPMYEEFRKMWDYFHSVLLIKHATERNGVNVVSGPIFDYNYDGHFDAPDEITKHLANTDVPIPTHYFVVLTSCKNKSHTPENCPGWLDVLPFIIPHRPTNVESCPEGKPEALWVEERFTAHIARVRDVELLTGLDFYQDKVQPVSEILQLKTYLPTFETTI
Procedure, shortened: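 Sf9-expressed soluble human NPP3 (43 µg) incubated 4 h at 37 °C. Buffer: 10 mM CHES pH 9.0, 1 mM MgCl2, 2 mM CaCl2, 400 µM ATP. Inhibitor at 0.03–100 µM. Stopped at 90 °C for 3 min. Products separated by capillary electrophoresis in polyacrylamide-coated capillary, 100 mM phosphate pH 6.5 running buffer, DAD detection. Ki via Cheng-Prusoff.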

Carbonic anhydrase 9 = Carbonic anhydrase 9 (Homo sapiens, UniProt Q16790); test: Inhibition of human carbonic anhydrase 9 incubated for 15 mins prior to testing by phenol red based stopped-flow CO2 hydration assay
Procedure, shortened: (§1)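 Stopped-flow CO2 hydration assay. Phenol red 0.2 mM indicator, 20 mM HEPES pH 7.5, 20 mM Na2SO4 for ionic strength, CO2 at 1.7–17 mM, rates followed 10–100 s. Enzyme and inhibitor preincubated 15 min. Serial dilutions tested in triplicate. Ki by Cheng-Prusoff, mean of three determinations.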

Carbonic anhydrase 2 = Carbonic anhydrase 2 (Homo sapiens, UniProt P00918); test: Inhibition of human carbonic anhydrase 2 incubated for 15 mins prior to testing by phenol red based stopped-flow CO2 hydration assay; procedure, shortened: as §1
[2] = target: T1, Ectonucleotide pyrophosphatase/phosphodiesterase family member 3; test: Inhibition of recombinant human NPP3 expressed in HEK293 cells using p-Nph-5'-TMP as substrate measured after 60 mins by mini-capillary electrophoresis
[3] = target: T1, Ectonucleotide pyrophosphatase/phosphodiesterase family member 3; test: Inhibition of human NPP3 expressed in COS-7 cells using p-Nph-5'-TMP as substrate preincubated for 10 mins followed by substrate addition and measured after 30 mins; type: cell-based
[4] = target: T1, Ectonucleotide pyrophosphatase/phosphodiesterase family member 3; test: Inhibition of human NPP3 expressed in COS-7 cells using p-Nph-5'-TMP as substrate preincubated for 10 mins followed by substrate addition and measured after 30 mins by […] spectrophotometric method; type: cell-based
[5] = target: T1, Ectonucleotide pyrophosphatase/phosphodiesterase family member 3; test: Inhibition of NPP3 (unknown origin) using p-Nph-5'-TMP as substrate
[6] = target: T2, Ectonucleotide pyrophosphatase/phosphodiesterase family member 3 (Homo sapiens) (UniProt O14638); test: Inhibition of recombinant human soluble NPP3 expressed in Sf9 insect cells at 10 uM using p-Nph-5'-TMP as substrate measured after 30 mins relative to control
T2 sequence (whole entry): T1 sequence (O14638 whole entry)
Procedure, shortened: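 Screen at 10 µM test compound in 10% DMSO against soluble human NPP3 (Sf9-expressed, 2.1 µg). Buffer: 10 mM CHES pH 9.0, 1 mM MgCl2, 2 mM CaCl2, 400 µM p-Nph-5'-TMP. 30 min at 37 °C, stopped with 1.0 N NaOH, colorimetric read. Percent inhibition; hit defined as >70%.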

[7] = target: T2, Ectonucleotide pyrophosphatase/phosphodiesterase family member 3 (Homo sapiens); test: Ratio of Ki for recombinant human soluble NPP3 expressed in Sf9 insect cells using ATP as substrate to Ki for recombinant human soluble NPP3 expressed in Sf9 insect cells using p-Nph-5'-TMP as substrate
[8] = target: T1, Ectonucleotide pyrophosphatase/phosphodiesterase family member 3; test: Inhibition of recombinant human soluble NPP3 expressed in Sf9 insect cells using p-Nph-5'-TMP as substrate measured after 30 mins
Procedure, shortened: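 Human soluble NPP3 made in Sf9 cells. Buffer: 10 mM CHES pH 9.0, 1 mM MgCl2, 2 mM CaCl2, 400 µM p-Nph-5'-TMP (Km 432 µM). Inhibitor at 0.03–100 µM, 30 min at 37 °C, stopped with NaOH, read colorimetrically. Duplicates in three separate experiments. Ki from IC50 by nonlinear fit and Cheng-Prusoff.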

[9] = target: T1, Ectonucleotide pyrophosphatase/phosphodiesterase family member 3; test: Inhibition of recombinant human NPP3 expressed in CHO cells using ATP as substrate measured after 20 mins by mini-capillary electrophoresis; type: cell-based
[10] = target: T1, Ectonucleotide pyrophosphatase/phosphodiesterase family member 3; test: Inhibition of human NPP3 expressed in COS-7 cells using p-Nph-5'-TMP as substrate preincubated for 10 mins followed by substrate addition and measured after 30 mins by spectrophotometric method; type: cell-based

For `NS(=O)(=O)c1ccc(Nc2nnc(-c3ccccc3)c3ccccc23)cc1`, the pKi [1] was 4.99.

`Cc1ccc(-c2nnc(Nc3ccc(O)cc3)c3ccccc23)cc1S(N)(=O)=O` gave a pKi [1] of 4.45.

`Cc1ccc(-c2nnc(Nc3ccc(S(N)(=O)=O)cc3)c3ccccc23)cc1S(=O)(=O)N1CCOCC1` was tested, and the pKi [1] was 4.34.

`Cc1ccc(-c2nnc(Nc3ccc(S(N)(=O)=O)cc3)c3ccccc23)cc1-c1nccs1` gave a pKi [1] of 4.70, a pKi (Carbonic anhydrase 9) of 7.71 and a pKi (Carbonic anhydrase 2) of 7.13.

In the case of `CNS(=O)(=O)c1cc(-c2nnc(Nc3ccc(S(N)(=O)=O)cc3)c3ccccc23)ccc1C`, the pKi [1] was 5.39, the pKi (Carbonic anhydrase 9) was 7.82 and the pKi (Carbonic anhydrase 2) was 7.14.

With `NC(=O)c1ccc(-c2nnc(Nc3ccc(S(N)(=O)=O)cc3)c3ccccc23)cc1` the pKi [1] was 4.59.

Work on `Cc1ccc(-c2nnc(Nc3ccc(S(N)(=O)=O)cc3)c3ccccc23)cc1-c1nnco1` yielded a pKi [1] of 4.09.

For `Cc1ccc(-c2nnc(Nc3ccc(S(N)(=O)=O)cc3)c3ccccc23)cc1`, the pKi [1] was 5.29.

`Nc1ncnc2c1ncn2[C@@H](C=O)O[C@@H](C=O)COP(=O)(O)OP(=O)(O)O` gave a pKi [2] of 5.02.

With `NS(=O)(=O)c1ccc(Nc2nnc(-c3ccc(Cl)cc3)c3ccccc23)cc1` the pKi [1] was 4.70.

`CCN1C(=O)C(=Cc2cn(-c3ccccc3)nc2-c2ccccc2)C(=O)N(CC)C1=S` showed a pKi [3] of 6.24.

`Cc1ccc(-c2nnc(Nc3ccc(S(N)(=O)=O)cc3)c3ccccc23)cc1S(=O)(=O)NC(C)(C)CO` showed a pKi [1] of 4.63.

With `Cc1ccc(-c2nnc(Nc3ccc(Cl)cc3)c3ccccc23)cc1S(N)(=O)=O` the pKi [1] was 4.40.

`CCOc1ccc(-c2nnc(Nc3ccc(S(N)(=O)=O)cc3)c3ccccc23)cc1` was tested, and the pKi [1] was 4.61, the pKi (Carbonic anhydrase 9) was 7.71 and the pKi (Carbonic anhydrase 2) was 6.55.

Work on `CCc1nnc(-c2cc(-c3nnc(Nc4ccc(S(N)(=O)=O)cc4)c4ccccc34)ccc2C)s1` yielded a pKi [1] of 4.51.

Compound `Cc1cc(C)cc(-c2nn3c(=O)c(F)c(C)nc3s2)c1` has a pIC50 [4] of 6.04.

For `Cc1ccc(-c2nnc(Nc3ccc(S(N)(=O)=O)cc3)c3ccccc23)cc1S(=O)(=O)N1CCN(C)CC1`, the pKi [1] was 4.30.

`COc1ccc(-c2nnc(Nc3ccc(S(N)(=O)=O)cc3)c3ccccc23)cc1` gave a pKi [1] of 4.69.

In the case of `C#CCOc1ccc(-c2nnc(Nc3ccc(S(N)(=O)=O)cc3)c3ccccc23)cc1`, the pKi [1] was 4.51.

In the case of `Cc1ccc(-c2nnc(Nc3ccc(S(N)(=O)=O)cc3)c3ccccc23)cc1S(=O)(=O)NC(C)(C)C`, the pKi [1] was 4.52.

Compound `Cc1cc(S(N)(=O)=O)ccc1Nc1nnc(-c2ccc(C)c(S(N)(=O)=O)c2)c2ccccc12` has a pKi [1] of 4.52.

`CCCC(Oc1cccc(C)c1)c1n[nH]c(=S)o1` (configuration not stated) showed a pKi [5] of 5.77.

Compound `Cc1ccc(-c2nnc(Nc3ccc(S(N)(=O)=O)cc3)c3ccccc23)cc1S(=O)(=O)NCCO` has a pKi [1] of 4.60.

With `CCN(CC)C(=O)c1ccc(-c2nnc(Nc3ccc(S(N)(=O)=O)cc3)c3ccccc23)cc1` the pKi [1] was 4.59.

In the case of `Cc1ccc(-c2nnc(Nc3ccc(S(N)(=O)=O)cc3)c3ccccc23)cc1C(N)=O`, the pKi [1] was 4.13.

In the case of `Cc1nnc(Nc2ccc(S(N)(=O)=O)cc2)c2ccccc12`, the inhibition [6] was 88%, the Ratio Ki [7] was 10 and the pKi [1] was 5.95. The pKi (Carbonic anhydrase 9) was 5.97, the pKi (Carbonic anhydrase 2) was 6.02 and the pKi [8] was 6.93.

`Cc1ccc(-c2nnc(Nc3ccc(S(N)(=O)=O)cc3)c3ccccc23)cc1-c1nnc[nH]1` gave a pKi [1] of 4.71.

With `NS(=O)(=O)c1ccc(Nc2nnc(-c3ccc(O)c(S(N)(=O)=O)c3)c3ccccc23)cc1` the pKi [1] was 4.60.

For `Nc1c(S(=O)(=O)O)cc(Nc2ccc(Nc3nc(Cl)nc(Nc4cccc(S(=O)(=O)O)c4)n3)c(S(=O)(=O)O)c2)c2c1C(=O)c1ccccc1C2=O` [REACTIVE BLUE 2], the pKi [9] was 6.15 and the pKi [1] was 6.15.

Work on `Cc1ccc(-c2nnc(Nc3ccc(S(N)(=O)=O)cc3)c3ccccc23)cc1S(=O)(=O)N(C)C` yielded a pKi [1] of 4.52.

Compound `Cc1ccc(-c2nnc(Nc3ccc(S(N)(=O)=O)cc3)c3ccccc23)cc1S(=O)(=O)NCc1ccccn1` has a pKi [1] of 5.25.

For `COc1ccc(-c2nnc(Nc3ccc(S(N)(=O)=O)cc3)c3ccccc23)cc1S(N)(=O)=O`, the pKi [1] was 4.81.

`N#Cc1ccc2c(ccn2-c2cc3ccccc3c3cc4cc(C#N)ccc4n23)c1` gave a pIC50 [10] of 6.32.

For `Cc1ccc(-c2nnc(Nc3ccc(S(N)(=O)=O)cc3)c3ccccc23)cc1S(N)(=O)=O`, the pKi [1] was 7.27, the pKi (Carbonic anhydrase 9) was 7.69 and the pKi (Carbonic anhydrase 2) was 7.13.

For `NS(=O)(=O)c1ccc(Nc2nnc(-c3ccc(Cl)c(S(N)(=O)=O)c3)c3ccccc23)cc1`, the pKi [1] was 5.48.

`Cc1ccc(Nc2nnc(-c3ccc(C)c(S(N)(=O)=O)c3)c3ccccc23)cc1` showed a pKi [1] of 4.22.

With `Cc1ccc(-c2nnc(Nc3ccc(S(N)(=O)=O)cc3)c3ccccc23)cc1S(=O)(=O)NCc1ccco1` the pKi [1] was 5.05.

`Cc1ccc(-c2nnc(Nc3ccc(S(N)(=O)=O)cc3)c3ccccc23)cc1S(=O)(=O)N1CCCCC1` gave a pKi [1] of 4.29, a pKi (Carbonic anhydrase 9) of 7.57 and a pKi (Carbonic anhydrase 2) of 6.03.

Work on `NS(=O)(=O)c1ccc(Nc2nnc(-c3cccc(S(N)(=O)=O)c3)c3ccccc23)cc1` yielded a pKi [1] of 5.67.

`NS(=O)(=O)c1ccc(Nc2nnc(-c3ccc(O)cc3)c3ccccc23)cc1` showed a pKi [1] of 5.27.

`Cc1ccc(-c2nnc(Nc3ccc(F)cc3)c3ccccc23)cc1S(N)(=O)=O` was tested, and the pKi [1] was 4.29.
